Activity calls are given as the source filed them. The rule behind the calls is not given here.
Experiments:
Format in all cases: functional
[1] = test system: UACC-62; assay: Growth inhibition of human UACC62 cells at 10 uM after 48 hrs by coulter counting
Summary of the method: (§1)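 Single-dose screen in the NCI 60 human tumor cell line panel (nine subpanels). Compounds dissolved in DMSO and diluted in phosphate buffered saline, keeping final DMSO below 1%. Added in duplicate wells to cells at 6 × 10⁴ cells/ml. Controls held PBS and DMSO at matching dilutions. Incubated at 37 °C, humidified, 5% CO₂. Reported as percent growth of treated cells.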

[2] = test system: UACC-257; assay: Growth inhibition of human UACC257 cells at 10 uM after 48 hrs by coulter counting; summary of the method: as §1
[3] = test system: NCI-H522; assay: Growth inhibition of human NCI-H522 cells at 10 uM after 48 hrs by coulter counting
Summary of the method: (§2)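 Single-dose primary screen across the full NCI 60-cell-line panel. Stocks were made in DMSO and diluted in PBS to a final DMSO below 1%. Cultures at 6 × 10⁴ cells/ml were run in duplicate wells alongside PBS/DMSO vehicle controls at 37 °C in humidified 5% CO₂. Data were expressed as percent growth of treated cells.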

[4] = test system: MDA-MB-435; assay: Growth inhibition of human MDA-MB-435 cells at 10 uM after 48 hrs by coulter counting; summary of the method: as §2
[5] = test system: NCI-H23; assay: Growth inhibition of human NCI-H23 cells at 10 uM after 48 hrs by coulter counting; summary of the method: as §2
[6] = Cytotoxicity against human ovarian cancer cells after 48 hrs by coulter counting; conditions: Cancer cell lines
Summary of the method: (§3)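 NCI 60-cell-line panel covering nine tumour subpanels, tested over a 5-log dose range. Compounds were dissolved in DMSO and diluted in phosphate-buffered saline to a final DMSO below 1%. Wells held 6 × 10⁴ cells/ml and were run in duplicate. Controls contained PBS and DMSO at matching dilutions. Incubation was at 37 °C in humidified 5% CO₂. GI₅₀, TGI and LC₅₀ were reported.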

[7] = test system: UO-31; assay: Growth inhibition of human UO31 cells at 10 uM after 48 hrs by coulter counting; summary of the method: as §1
[8] = Cytotoxicity against human breast cancer cells after 48 hrs by coulter counting; conditions: Cancer cell lines; summary of the method: as §3
[9] = test system: T47D; assay: Growth inhibition of human T47D cells at 10 uM after 48 hrs by coulter counting; conditions: read-out: GI; summary of the method: as §1
[10] = test system: CAKI-1; assay: Growth inhibition of human Caki1 cells at 10 uM after 48 hrs by coulter counting; summary of the method: as §2
[11] = Cytotoxicity against human leukemia cells after 48 hrs by coulter counting; conditions: Leukemia cell; summary of the method: as §3
[12] = test system: HL-60(TB); assay: Growth inhibition of human HL-60(TB) cells at 10 uM after 48 hrs by coulter counting
Summary of the method: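 Test compound was dissolved in DMSO and diluted in phosphate-buffered saline to a final DMSO level below 1%. Dilutions were plated in duplicate with cell culture at 6 × 10⁴ cells/ml. Vehicle controls held PBS and DMSO at matching dilutions. Incubation was at 37 °C, humidified, under 5% CO₂. Data were reported as percent growth of treated cells.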

[13] = test system: MOLT-4; assay: Growth inhibition of human MOLT4 cells at 10 uM after 48 hrs by coulter counting; summary of the method: as §2
[14] = test system: A498; assay: Growth inhibition of human A498 cells at 10 uM after 48 hrs by coulter counting; summary of the method: as §2
[15] = Cytotoxicity against human prostate cancer cells after 48 hrs by coulter counting; conditions: Cancer cell lines; summary of the method: as §3
[16] = test system: U-251; assay: Growth inhibition of human U251 cells at 10 uM after 48 hrs by coulter counting; summary of the method: as §1
[17] = test system: HCT-116; assay: Growth inhibition of human HCT116 cells at 10 uM after 48 hrs by coulter counting; summary of the method: as §2
[18] = test system: SK-MEL-5; assay: Growth inhibition of human SK-MEL-5 cells at 10 uM after 48 hrs by coulter counting; summary of the method: as §2
[19] = test system: SF-539; assay: Growth inhibition of human SF539 cells at 10 uM after 48 hrs by coulter counting; conditions: SF-539, 48 h, read-out: GI; summary of the method: as §2
[20] = test system: DU-145; assay: Growth inhibition of human DU145 cells at 10 uM after 48 hrs by coulter counting; summary of the method: as §2
[21] = test system: SNB-19; assay: Growth inhibition of human SNB19 cells at 10 uM after 48 hrs by coulter counting; conditions: SNB-19, 48 h, read-out: GI; summary of the method: as §2
[22] = test system: M14; assay: Growth inhibition of human M14 cells at 10 uM after 48 hrs by coulter counting; summary of the method: as §2
[23] = test system: RPMI-8226; assay: Growth inhibition of human RPMI8226 cells at 10 uM after 48 hrs by coulter counting; summary of the method: as §2
[24] = Growth inhibition of human NCI-322M cells at 10 uM after 48 hrs by coulter counting; conditions: read-out: GI; summary of the method: as §2
[25] = test system: EKVX; assay: Growth inhibition of human EKVX cells at 10 uM after 48 hrs by coulter counting; summary of the method: as §2
[26] = test system: NSCLC; assay: Cytotoxicity against human NSCLC cells after 48 hrs by coulter counting; summary of the method: as §3
[27] = test system: SNB-75; assay: Growth inhibition of human SNB75 cells at 10 uM after 48 hrs by coulter counting; conditions: SNB-75, 48 h, read-out: GI; summary of the method: as §2
[28] = test system: CCRF-CEM; assay: Growth inhibition of human CCRF-CEM cells at 10 uM after 48 hrs by coulter counting; conditions: read-out: GI; summary of the method: as §2
[29] = test system: KM12; assay: Growth inhibition of human KM12 cells at 10 uM after 48 hrs by coulter counting; summary of the method: as §2
[30] = test system: NCI/ADR-RES; assay: Growth inhibition of human NCI/ADR-RES cells at 10 uM after 48 hrs by coulter counting; conditions: read-out: GI; summary of the method: as §2
[31] = Cytotoxicity against human colon cancer cells after 48 hrs by coulter counting; conditions: Cancer cell lines; summary of the method: as §3
[32] = test system: SR; assay: Growth inhibition of human SR cells at 10 uM after 48 hrs by coulter counting; summary of the method: as §1
[33] = test system: HOP-62; assay: Growth inhibition of human HOP62 cells at 10 uM after 48 hrs by coulter counting; summary of the method: as §2
[34] = test system: ACHN; assay: Growth inhibition of human ACHN cells at 10 uM after 48 hrs by coulter counting; summary of the method: as §2
[35] = Cytotoxicity against human renal cancer cells after 48 hrs by coulter counting; conditions: Cancer cell lines; summary of the method: as §3
[36] = test system: MCF7; assay: Growth inhibition of human MCF7 cells at 10 uM after 48 hrs by coulter counting; conditions: MCF7, 48 h, read-out: GI; summary of the method: as §2
[37] = test system: NCI-H460; assay: Growth inhibition of human NCI-H460 cells at 10 uM after 48 hrs by coulter counting; summary of the method: as §2
[38] = test system: IGROV-1; assay: Growth inhibition of human IGROV1 cells at 10 uM after 48 hrs by coulter counting; summary of the method: as §2
[39] = test system: HCC 2998; assay: Growth inhibition of human HCC2998 cells at 10 uM after 48 hrs by coulter counting; summary of the method: as §2
[40] = test system: BT-549; assay: Growth inhibition of human BT549 cells at 10 uM after 48 hrs by coulter counting; summary of the method: as §2
[41] = test system: OVCAR-4; assay: Growth inhibition of human OVCAR4 cells at 10 uM after 48 hrs by coulter counting; conditions: OVCAR-4, 48 h, read-out: GI; summary of the method: as §2
[42] = test system: HT-29; assay: Growth inhibition of human HT-29 cells at 10 uM after 48 hrs by coulter counting; summary of the method: as §2
[43] = Cytotoxicity against human CNS cancer cells after 48 hrs by coulter counting; conditions: Cancer cell lines; summary of the method: as §3
[44] = test system: SK-MEL-2; assay: Growth inhibition of human SK-MEL-2 cells at 10 uM after 48 hrs by coulter counting; summary of the method: as §2
[45] = test system: A549; assay: Growth inhibition of human A549 cells at 10 uM after 48 hrs by coulter counting; summary of the method: as §2
[46] = test system: K562; assay: Growth inhibition of human K562 cells at 10 uM after 48 hrs by coulter counting; summary of the method: as §2
[47] = test system: SF-295; assay: Growth inhibition of human SF295 cells at 10 uM after 48 hrs by coulter counting; summary of the method: as §2
[48] = test system: SF-268; assay: Growth inhibition of human SF268 cells at 10 uM after 48 hrs by coulter counting; conditions: SF-268, 48 h, read-out: GI; summary of the method: as §2
[49] = test system: SK-MEL-28; assay: Growth inhibition of human SK-MEL-28 cells at 10 uM after 48 hrs by coulter counting; conditions: SK-MEL-28, 48 h, read-out: GI; summary of the method: as §2
[50] = test system: NCI-H226; assay: Growth inhibition of human NCI-H226 cells at 10 uM after 48 hrs by coulter counting; summary of the method: as §2
[51] = test system: LOX IMVI; assay: Growth inhibition of human LOXIMVI cells at 10 uM after 48 hrs by coulter counting; summary of the method: as §2
[52] = read-out: LC50 (the source's name)

COc1cc(/C=C2\CCCC3=C2N=C2SC=CN2C3c2cc(OC)c(OC)c(OC)c2)cc(OC)c1OC (stereo not given)
growth inhibition (GI) [1]: Active
growth inhibition (GI) [2]: Active
growth inhibition (GI) [3]: Active
growth inhibition (GI) [4]: Active
growth inhibition (GI) [5]: Active
GI50 [6]: 1.9 µM
TGI [6]: > 100 µM
CC50 [6, 52]: > 100 µM
growth inhibition (GI) [7]: Active
GI50 [8]: 2.2 µM
TGI [8]: > 100 µM
CC50 [8, 52]: > 100 µM
inhibition of growth at 10 µM [9]: 69%
growth inhibition (GI) [10]: Active
GI50 [11]: 2 µM
TGI [11]: > 100 µM
CC50 [11, 52]: > 100 µM
growth inhibition (GI) [12]: Active
growth inhibition (GI) [13]: Active
growth inhibition (GI) [14]: Active
GI50 [15]: 2 µM
LC50 (concentration killing 50% of cells) [15]: > 100 µM
TGI [15]: > 100 µM
growth inhibition (GI) [16]: Active
growth inhibition (GI) [17]: Active
growth inhibition (GI) [18]: Active
inhibition of growth at 10 µM [19]: 91.3%
growth inhibition (GI) [20]: Active
inhibition of growth at 10 µM [21]: 79%
growth inhibition (GI) [22]: Active
growth inhibition (GI) [23]: Active
inhibition of growth at 10 µM [24]: 99.5%
growth inhibition (GI) [25]: Active
GI50 [26]: 2.3 µM
TGI [26]: > 100 µM
CC50 [26, 52]: > 100 µM
inhibition of growth at 10 µM [27]: 65%
inhibition of growth at 10 µM [28]: 94.1%
growth inhibition (GI) [29]: Active
inhibition of growth at 10 µM [30]: 90.5%
GI50 [31]: 1.6 µM
growth inhibition (GI) [32]: Active
growth inhibition (GI) [33]: Active
growth inhibition (GI) [34]: Active
GI50 [35]: 1.8 µM
LC50 (concentration giving 50% net cell kill) [35]: > 100 µM
TGI [35]: > 100 µM
inhibition of growth at 10 µM [36]: 76%
growth inhibition (GI) [37]: Active
growth inhibition (GI) [38]: Active
growth inhibition (GI) [39]: Active
growth inhibition (GI) [40]: Active
inhibition of growth at 10 µM [41]: 79.5%
growth inhibition (GI) [42]: Active
GI50 [43]: 47.8 µM
LC50 [43]: > 100 µM
TGI [43]: > 100 µM
growth inhibition (GI) [44]: Active
growth inhibition (GI) [45]: Active
growth inhibition (GI) [46]: Active
growth inhibition (GI) [47]: Active
inhibition of growth at 10 µM [48]: 95%
inhibition of growth at 10 µM [49]: 89.7%
growth inhibition (GI) [50]: Active
growth inhibition (GI) [51]: Active
